The source of these data is ChEMBL document CHEMBL1121504, “Aporphines. 31. Synthesis and antitumor activity of aporphine nitrogen mustards” (1980).

The test system of experiment [1] is P388. Kind of experiment: (§1) Antitumor activity against intraperitoneally implanted P388 lymphocytic leukemia (P388) system at dose 50 mg/kg. Type of experiment: functional, Mus musculus. The note with it: route intraperitoneal. In a few lines: (§2)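 P388 lymphocytic leukemia inoculated intraperitoneally and run under standard NCI screening protocols. Each compound was tested at several graded doses in mg/kg. Activity was read out as T/C for each dose, with confirmatory activity judged by the NCI criteria.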

Experiment [2] relates to P388. The experiment can be described thus: Antitumor activity against intraperitoneally implanted P388 lymphocytic leukemia (P388) system at dose 100 mg/kg. Type of experiment: functional, Mus musculus. As to conditions: route intraperitoneal. In a few lines: as §2
The test system of experiment [3] is P388. The experiment can be described thus: (§3) Antitumor activity against intraperitoneally implanted P388 lymphocytic leukemia (P388) system at dose 12.5 mg/kg. The note with it: route intraperitoneal. Type of experiment: functional, Mus musculus. An outline of the steps: as §2
In experiment [4] the test system is P388. The experiment can be described thus: (§4) Antitumor activity against intraperitoneally implanted P388 lymphocytic leukemia (P388) system at dose 25 mg/kg. Type of experiment: functional, Mus musculus. As to conditions: route intraperitoneal. An outline of the steps: as §2
Experiment [5] deals with P388. Kind of experiment: Antitumor activity against intraperitoneally implanted P388 lymphocytic leukemia (P388) system at dose 300 mg/kg. Type of experiment: functional, Mus musculus. As to conditions: route intraperitoneal. In a few lines: as §2
In experiment [6] the test system is P388. The experiment can be described thus: Antitumor activity against intraperitoneally implanted P388 lymphocytic leukemia (P388) system at dose 37.5 mg/kg. Type of experiment: functional, Mus musculus. As to conditions: route intraperitoneal. An outline of the steps: as §2
Experiment [7] concerns P388. Kind of experiment: Antitumor activity against intraperitoneally implanted P388 lymphocytic leukemia (P388) system at dose 75 mg/kg. Type of experiment: functional, Mus musculus. The note with it: route intraperitoneal. An outline of the steps:
as §2

Experiment [8] concerns P388. Kind of experiment: Antitumor activity against intraperitoneally implanted P388 lymphocytic leukemia (P388) system at dose 9.38 mg/kg. Type of experiment: functional, Mus musculus. As to conditions: route intraperitoneal. In a few lines:
as §2

Experiment [9] relates to P388. The experiment can be described thus: Antitumor activity against intraperitoneally implanted P388 lymphocytic leukemia (P388) system at dose 105 mg/kg. Type of experiment: functional, Mus musculus. As to conditions: route intraperitoneal. In a few lines: as §2
Experiment [10] concerns P388. The experiment can be described thus: Antitumor activity against intraperitoneally implanted P388 lymphocytic leukemia (P388) system at dose 18.75 mg/kg. Type of experiment: functional, Mus musculus. As to conditions: route intraperitoneal. An outline of the steps:
as §2

Experiment [11] is described as follows: Antitumor activity against intraperitoneally implanted colon 26 (C26) […] system at dose 16 mg/kg. The note with it: route intraperitoneal. Type of experiment: functional, Mus musculus. In a few lines: (§5)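 Murine-screen tumor implanted intraperitoneally and treated at the listed mg/kg doses under standard NCI protocols. Activity is read out as T/C, the treated-to-control ratio.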

The nature of experiment [12]: Antitumor activity against intraperitoneally implanted colon 26 (C26) […] system at dose 32 mg/kg. Type of experiment: functional, Mus musculus. As to conditions: route intraperitoneal. An outline of the steps:
as §5

A short description of experiment [13]: Antitumor activity against intraperitoneally implanted colon 26 (C26) […] system at dose 4 mg/kg. Type of experiment: functional, Mus musculus. As to conditions: route intraperitoneal. An outline of the steps:
as §5

A short description of experiment [14]: Antitumor activity against intraperitoneally implanted colon 26 (C26) […] system at dose 8 mg/kg. Type of experiment: functional, Mus musculus. As to conditions: route intraperitoneal. In a few lines: as §5
The subject of experiment [15] is B16. The experiment can be described thus: Antitumor activity against intraperitoneally implanted B16 melanoma tumor system at dose 16 mg/kg. Type of experiment: functional, Mus musculus. As to conditions: route intraperitoneal. An outline of the steps: as §5
Experiment [16] concerns B16. Kind of experiment: Antitumor activity against intraperitoneally implanted B16 melanoma tumor system at dose 2 mg/kg. Type of experiment: functional, Mus musculus. As to conditions: route intraperitoneal. In a few lines: as §5
The test system of experiment [17] is B16. Kind of experiment: Antitumor activity against intraperitoneally implanted B16 melanoma tumor system at dose 32 mg/kg. As to conditions: route intraperitoneal. Type of experiment: functional, Mus musculus. In a few lines: as §5
Experiment [18] concerns B16. Kind of experiment: Antitumor activity against intraperitoneally implanted B16 melanoma tumor system at dose 4 mg/kg. The note with it: route intraperitoneal. Type of experiment: functional, Mus musculus. An outline of the steps:
as §5

For experiment [19], the system named is B16. The experiment can be described thus: Antitumor activity against intraperitoneally implanted B16 melanoma tumor system at dose 8 mg/kg. Type of experiment: functional, Mus musculus. The note with it: route intraperitoneal. An outline of the steps: as §5
Experiment [20] has as its system P388. The experiment can be described thus: Antitumor activity against intraperitoneally implanted P388 lymphocytic leukemia (P388) system at dose 4 mg/kg. Type of experiment: functional, Mus musculus. As to conditions: route intraperitoneal. An outline of the steps:
as §5

In experiment [21] the test system is P388. Kind of experiment: Antitumor activity against intraperitoneally implanted P388 lymphocytic leukemia (P388) system at dose 8 mg/kg. Type of experiment: functional, Mus musculus. The note with it: route intraperitoneal. An outline of the steps:
as §5

For experiment [22], the system named is P388. Kind of experiment: Antitumor activity against intraperitoneally implanted P388 lymphocytic leukemia (P388) system at dose 16 mg/kg. Type of experiment: functional, Mus musculus. As to conditions: route intraperitoneal. In a few lines: as §5
For experiment [23], the system named is P388. The experiment can be described thus: Antitumor activity against intracerebrally implanted lymphocytic leukemia (P388) system at dose 16 mg/kg. Type of experiment: functional, Mus musculus.
Experiment [24] relates to P388. Kind of experiment: Antitumor activity against intracerebrally implanted lymphocytic leukemia (P388) system at dose 8 mg/kg. Type of experiment: functional, Mus musculus.
Experiment [25] in a line: Antitumor activity against intracerebrally implanted ependymoblastoma (EM) tumor system at dose 0.5 mg/kg. Type of experiment: functional. An outline of the steps: (§6)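 Tumor implanted […] and treated at the listed mg/kg doses under standard NCI protocols. Activity is read out as T/C, the treated-to-control ratio.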
Experiment [26] in a line: Antitumor activity against intracerebrally implanted ependymoblastoma (EM) tumor system at dose 1 mg/kg. Type of experiment: functional. An outline of the steps: as §6
The nature of experiment [27]: Antitumor activity against intracerebrally implanted ependymoblastoma (EM) tumor system at dose 2 mg/kg. Type of experiment: functional. In a few lines:
as §6

A short description of experiment [28]: Antitumor activity against intracerebrally implanted ependymoblastoma (EM) tumor system at dose 0.25 mg/kg. Type of experiment: functional. In a few lines:
as §6

Experiment [29] is described as follows: Antitumor activity against intracerebrally implanted ependymoblastoma (EM) tumor system at dose 4 mg/kg. Type of experiment: functional. An outline of the steps:
as §6

The test system of experiment [30] is B16. The experiment can be described thus: Antitumor activity against B16 melanoma tumor system at dose 1.56 mg/kg. Type of experiment: functional, Mus musculus. An outline of the steps:
(§7)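 B16 melanocarcinoma assay run at the listed mg/kg doses under standard NCI protocols. Activity is read out as T/C, the treated-to-control ratio.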

Experiment [31] concerns B16. The experiment can be described thus: Antitumor activity against B16 melanoma tumor system at dose 12.5 mg/kg. Type of experiment: functional, Mus musculus. An outline of the steps:
as §7

Experiment [32] concerns B16. The experiment can be described thus: Antitumor activity against B16 melanoma tumor system at dose 25 mg/kg. Type of experiment: functional, Mus musculus. In a few lines: as §7
In experiment [33] the test system is B16. Kind of experiment: Antitumor activity against B16 melanoma tumor system at dose 3.13 mg/kg. Type of experiment: functional, Mus musculus. In a few lines:
as §7

Experiment [34] concerns B16. Kind of experiment: Antitumor activity against B16 melanoma tumor system at dose 50 mg/kg. Type of experiment: functional, Mus musculus. An outline of the steps:
as §7

Experiment [35] concerns B16. The experiment can be described thus: Antitumor activity against B16 melanoma tumor system at dose 6.25 mg/kg. Type of experiment: functional, Mus musculus. In a few lines:
as §7

Experiment [36] deals with P388. The description is as §3. Type of experiment: functional, Mus musculus. The note with it: route intraperitoneal. An outline of the steps: as §5
The source holds these as a separate data set.

Experiment [37] concerns P388. Described as §4. Type of experiment: functional, Mus musculus. The note with it: route intraperitoneal. In a few lines:
as §5
This is another data set of the same source.

Experiment [38] relates to P388. The experiment can be described thus: Antitumor activity against intraperitoneally implanted P388 lymphocytic leukemia (P388) system at dose 3.13 mg/kg. The note with it: route intraperitoneal. Type of experiment: functional, Mus musculus. An outline of the steps: as §5
In experiment [39] the test system is P388. The description is as §1. Type of experiment: functional, Mus musculus. The note with it: route intraperitoneal. In a few lines:
as §5
This is another data set of the same source.

For experiment [40], the system named is P388. The experiment can be described thus: Antitumor activity against intraperitoneally implanted P388 lymphocytic leukemia (P388) system at dose 6.25 mg/kg. Type of experiment: functional, Mus musculus. As to conditions: route intraperitoneal. An outline of the steps: as §5

`COc1ccc2c(c1O)-c1cccc3c1C(C2)N(CCOCCCl)CC3` (stereo not given): the T/C stood at 101 with P388 [1], 104 in the experiment with P388 [2], 99 with P388 [3] and 107 in the experiment with P388 [4].

Take `COc1ccc2c(c1O)-c1cccc3c1C(C2)N(CCOC(=O)NCCCl)CC3` (stereo not given): the T/C in the experiment with P388 [5] stood at 105; in the experiment on P388 [6], 97; in the experiment on P388 [7], 99; in the experiment with P388 [8], 101; in the experiment on P388 [9], 99; in the experiment with P388 [10] it was 99.

In the case of `COc1ccc2c(c1O)-c1cccc3c1C(C2)N(CCCl)CC3` (stereo not given), the T/C was found to be 108 in experiment [11]; 124 in [12]; 107 in experiment [13]; 119 in experiment [14]; 106 with B16 [15]; 100 in the experiment on B16 [16]. For the same compound, the T/C in the experiment on B16 [17] amounted to 103; in the experiment on B16 [18] it was 106; with B16 [19], 102; with P388 [20], 151; with P388 [21], 114; with P388 [22], 128. Besides, the T/C in the experiment on P388 [23] was 107; in the experiment on P388 [24], 96; in [25], 100; in experiment [26] it was 96; in [27] it was 99; in [28], 105. In experiment [29], this compound returned a T/C of 104.

Turning to `COc1ccc2c(c1OC(C)=O)-c1cc(OC(C)=O)cc3c1C(C2)N(C(=O)CN(CCCl)CCCl)CC3` (stereo not given), the T/C with B16 [30] is listed as 120; in the experiment with B16 [31], 150; in the experiment on B16 [32] it was 150; in the experiment on B16 [33], 120; in the experiment on B16 [34], 170; with B16 [35], 159. Moreover, the T/C with P388 [36] is 170; with P388 [37], 185; in the experiment on P388 [38], 138; with P388 [39], 95; in the experiment on P388 [40], 150.
